Reference: ChEMBL document CHEMBL1133526, “Molecular simplification of 1,4-diazabicyclo[4.3.0]nonan-9-ones gives piperazine derivatives that maintain high nootropic activity” (2000)
“And” between values parts separate entries of the source, which are not always exact repeats. Equal values may be shown once.

Legend:
Type in all cases: functional
[1] = species: Mus musculus; test: (§1) Change in entry latency expressed as [(entry latency on day 2)-(entry latency on day 1)]
Summary of the method: (§2)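 Mouse passive avoidance test using a light/dark box. Entering the dark side drops the mouse 40 cm into 10 °C water. Training is on day 1 and retention 24 h later. Test drug is given sc 20 min before training, in saline or DMSO/H2O vehicle. […] Mice not entering within 60 s are excluded. Retention latency is capped at 120 s. Δ = day 2 − day 1 latency.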

[2] = system: Mus musculus; test: Minimum effective dose administered subcutaneously in mouse, activity given with reference to piracetam; details: for minimal effective dose: Mus musculus, sc, read-out: MED
Summary of the method: (§3)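 Mouse passive avoidance with scopolamine-induced amnesia (1.5 mg/kg ip after training; 40 cm fall into 10 °C water as punishment). Compounds are given sc in 1:10 dilution steps 20 min before training, in saline or DMSO/H2O. […] Piracetam is the ip reference.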

[3] = system: Mus musculus; test: Nootropic effect of the compound, when administered subcutaneously, on mouse passive Avoidance test, using Scopolamine as Amnesic drug on 1 st day
[4] = system: Mus musculus; test: Nootropic effect of the compound, when administered subcutaneously, on mouse passive Avoidance test, using Scopolamine as Amnesic drug on 2 nd day
[5] = species: Mus musculus; test: Change in entry latency expressed as [(latency on day 2)-(latency on day 1)]; summary of the method: as §2
[6] = system: Mus musculus; test: Effect of 0.1 mg/kg compound in the presence of saline on Amnesia in mouse passive Avoidance test on 1st day
Summary of the method: (§4)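 Mouse passive avoidance without an amnesic agent. Compound is given ip at 0.1 mg/kg 20 min before training, followed by saline. Entry latency into the dark compartment (punishment: 40 cm fall into 10 °C water) is recorded on day 1 and in retention 24 h later, capped at 120 s. Compared with saline controls.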

[7] = system: Mus musculus; test: Effect of 0.1 mg/kg compound in the presence of saline on Amnesia in mouse passive Avoidance test on 2nd day, ip; details: route intraperitoneal; summary of the method: as §4
[8] = system: Mus musculus; test: Effect of 0.1 mg/kg compound on Amnesia induced by Baclofen (2 mg/Kg ip) in mouse passive Avoidance test on 1 st day at 0.1 mg/kg, ip
Summary of the method: (§5)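 Mouse passive avoidance. Compound is given ip 20 min before training. Diphenhydramine (20 mg/kg ip) or baclofen (2 mg/kg ip) is injected immediately after training. Entry latency into the dark, water-pitfall compartment is measured on day 1 and 24 h later, capped at 120 s. Compared with amnesic-only mice.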

[9] = system: Mus musculus; test: Effect of 0.1 mg/kg compound on Amnesia induced by diphenhydramine (20 mg/Kg) in mouse passive Avoidance test on 1st day (no. of animals = 12); summary of the method: as §5
[10] = system: Mus musculus; test: Effect of 0.1 mg/kg compound on Amnesia induced by diphenhydramine (20 mg/Kg) in mouse passive Avoidance test on 1st day; (no. of animals = 11); summary of the method: as §5
[11] = system: Mus musculus; test: Effect of 0.1 mg/kg compound on Amnesia induced by diphenhydramine (20 mg/Kg) in mouse passive Avoidance test on 2 nd day (no. of animals = 11); summary of the method: as §5
[12] = system: Mus musculus; test: Effect of 0.1 mg/kg compound on Amnesia induced by diphenhydramine (20 mg/Kg) in mouse passive Avoidance test on 2 nd day (no. of animals = 12); summary of the method: as §5
[13] = system: Mus musculus; test: Effect of compound on Amnesia induced Clonidine (0.125 mg/kg) in mouse passive Avoidance test on 1st day at 0.1 mg/kg, ip; details: route intraperitoneal
Summary of the method: (§6)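 Mouse passive avoidance. Compound is given ip 20 min before training. Clonidine (0.125 mg/kg ip) is injected 60 min before training. Entry latency into the dark compartment (40 cm fall into 10 °C water) is measured on day 1 and 24 h later, capped at 120 s. Compared with clonidine-only mice.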

[14] = system: Mus musculus; test: Effect of compound on Amnesia induced Clonidine (0.125 mg/kg) in mouse passive Avoidance test on 2 nd day at 0.1 mg/kg, ip; details: route intraperitoneal; summary of the method: as §6
[15] = system: Mus musculus; test: Effect of compound on Amnesia induced by Baclofen (2 mg/Kg ip) in mouse passive Avoidance test on 2 nd day at 0.1 mg/kg, ip; details: route intraperitoneal; summary of the method: as §5
[16] = species: Mus musculus; test: as §1; remark: listed apart in the source
[17] = system: Mus musculus; test: Minimum effective dose administered subcutaneously in mouse passive avoidance test; details: sc, read-out: MED; summary of the method: as §3
[18] = system: Mus musculus; test: Minimum effective dose administered subcutaneously in mouse, activity given with reference to piracetam, dose administered is limited by solubility problems; details: sc, read-out: MED; summary of the method: as §3
[19] = system: Mus musculus; test: Effect of 0.1 mg/kg compound, when administered intraperitoneally along with saline, on Amnesia in mouse passive Avoidance test on 1st day; details: route intraperitoneal; summary of the method: as §4
[20] = system: Mus musculus; test: Effect of 0.1 mg/kg compound, when administered intraperitoneally along with saline, on Amnesia in mouse passive Avoidance test on 2nd day; details: route intraperitoneal; summary of the method: as §4
[21] = system: Mus musculus; test: Effect of 0.1 mg/kg compound, when administered intraperitoneally, on Amnesia induced by Baclofen (2 mg/Kg ip) in mouse passive Avoidance test on 1st day; details: route intraperitoneal; summary of the method: as §5
[22] = system: Mus musculus; test: Effect of 0.1 mg/kg compound, when administered intraperitoneally, on Amnesia induced by Baclofen (2 mg/Kg ip) in mouse passive Avoidance test on 2nd day; details: route intraperitoneal; summary of the method: as §5
[23] = system: Mus musculus; test: Effect of 0.1 mg/kg compound, when administered intraperitoneally, on Amnesia induced by Clonidine (0.125 mg/Kg ip) in mouse passive Avoidance test on 2 nd day; details: route intraperitoneal; summary of the method: as §6
[24] = system: Mus musculus; test: Effect of 0.1 mg/kg compound, when administered intraperitoneally, on Amnesia induced by diphenhydramine (20 mg/Kg) in mouse passive Avoidance test on 2 nd day; details: route intraperitoneal; summary of the method: as §5
[25] = system: Mus musculus; test: Effect of 0.1 mg/kg compound, when administered intraperitoneally, on Amnesia induced by diphenhydramine (20 mg/Kg) in mouse passive Avoidance test on 1st day; details: route intraperitoneal; summary of the method: as §5
[26] = system: Mus musculus; test: Effect of 0.1 mg/kg compound, when administered intraperitoneally, on Amnesia induced Clonidine (0.125 mg/kg) in mouse passive Avoidance test on 1st day; details: route intraperitoneal; summary of the method: as §6
[27] = system: Mus musculus; test: Minimum effective dose administered intraperitoneally in mouse passive avoidance test; details: ip, read-out: MED
[28] = system: Mus musculus; test: Nootropic effect of the compound, when administered subcutaneously, on mouse passive Avoidance test, using Scopolamine as Amnesic drug on 2 nd day; dose is limited by solubility problems; summary of the method: as §2
[29] = system: Mus musculus; test: Nootropic effect of the compound, when administered subcutaneously, on mouse passive Avoidance test, using Scopolamine as Amnesic drug on 2nd day; summary of the method: as §2

## CCC(=O)N1CCN(C(=O)c2ccc(F)cc2)CC1
[1]
  Change in entry latency: 60.2 s
[2]
  minimal effective dose: 30 mg/kg
[3]
  Entry latency: 16.9 s
[4]
  Entry latency: 77.1 s

## CCC(=O)N1CCN(C(=O)c2ccccc2)CC1
[1]
  Change in entry latency: 71 s and 69.1 s and 68.5 s and 67 s
[5]
  Change in entry latency: 56 s and 63.8 s
[6]
  Entry latency: 17.2 s
[7]
  Entry latency: 86.3 s
[8]
  Entry latency: 17.2 s
[9]
  Entry latency: 14.4 s
[10]
  Entry latency: 15.8 s
[11]
  Entry latency: 84.3 s
[12]
  Entry latency: 81.4 s
[2]
  minimal effective dose: 0.001 mg/kg
[13]
  Entry latency: 15 s
[14]
  Entry latency: 78.8 s
[15]
  Entry latency: 73.2 s
[3]
  Entry latency: 20.5 s
[4]
  Entry latency: 91.5 s

## CCCCCC(=O)N1CCN(S(=O)(=O)c2ccc(F)cc2)CC1
[16]
  Entry latency: 64.9 s
[17]
  minimal effective dose: 1 mg/kg
[3]
  Entry latency: 16.6 s
[4]
  Entry latency: 81.5 s

## CCC(=O)N1CCN(S(=O)(=O)c2ccc(Cl)cc2)CC1
[17]
  minimal effective dose: > 0.1 mg/kg

## CC(=O)N1CCN(C(=O)c2ccc(F)cc2)CC1
[1]
  Change in entry latency: 72.6 s
[2]
  minimal effective dose: 10 mg/kg
[3]
  Entry latency: 17.5 s
[4]
  Entry latency: 91.1 s

## CCC(=O)N1CCN(S(=O)(=O)c2ccc([N+](=O)[O-])cc2)CC1
[18]
  minimal effective dose: > 0.1 mg/kg

## CCC(=O)N1CCN(C(=O)c2ccc([N+](=O)[O-])cc2)CC1
[1]
  Change in entry latency: 85.5 s
[2]
  minimal effective dose: 1 mg/kg
[3]
  Entry latency: 18.8 s
[4]
  Entry latency: 104.3 s

## O=C1CCC2CN(S(=O)(=O)c3ccc(F)cc3)CCN12 (stereo unspecified)
[1]
  Change in entry latency: 80.2 s and 64.1 s and 66.7 s
[5]
  Change in entry latency: 79.6 s
[19]
  Entry latency: 14.3 s
[20]
  Entry latency: 94.5 s
[21]
  Entry latency: 12.3 s
[22]
  Entry latency: 76.4 s
[23]
  Entry latency: 81.2 s
[24]
  Entry latency: 95.2 s
[25]
  Entry latency: 15.6 s
[26]
  Entry latency: 14.5 s

## CN1C2CC(OC(=O)C(CO)c3ccccc3)CC1C1OC12.NC(=O)CN1CCCC1=O (stereo unspecified)
[16]
  Entry latency: 91.2 s
[3]
  Entry latency: 17.6 s
[4]
  Entry latency: 108.8 s
[27]
  minimal effective dose: 30 mg/kg

## CCC(=O)N1CCN(S(=O)(=O)c2ccccc2)CC1
[16]
  Entry latency: 113 s
[17]
  minimal effective dose: 0.1 mg/kg
[3]
  Entry latency: 19 s
[4]
  Entry latency: 132 s

## CC1C[C@@H]2CN(C(=O)c3ccccc3)CCN2C1=O (stereo in doubt; endo)
[2]
  minimal effective dose: 1 mg/kg

## CC(=O)N1CCN(S(=O)(=O)c2ccc(F)cc2)CC1C (stereo unspecified)
[17]
  minimal effective dose: 0.1 mg/kg
[3]
  Entry latency: 16.6 s
[4]
  Entry latency: 99.2 s

## CC(=O)N1CCN(C(=O)c2ccccc2)CC1
[1]
  Change in entry latency: 107.7 s
[2]
  minimal effective dose: 10 mg/kg
[3]
  Entry latency: 11.3 s
[28]
  Entry latency: 119 s

## CCC(=O)N1CCN(C(=O)c2ccc(Cl)cc2)CC1
[18]
  minimal effective dose: > 1 mg/kg

## CCCC(=O)N1CCN(C(=O)c2ccccc2)CC1
[1]
  Change in entry latency: 89.8 s
[2]
  minimal effective dose: 1 mg/kg
[3]
  Entry latency: 13.8 s
[4]
  Entry latency: 103.6 s

## CN1[C@@H]2C[C@@H](OC(=O)[C@H](CO)c3ccccc3)C[C@H]1[C@@H]1O[C@@H]12 [SCOPOLAMINE]
[27]
  minimal effective dose: 1.5 mg/kg

## CCC(=O)N1CCN(S(=O)(=O)c2ccc(C)cc2)CC1
[16]
  Entry latency: 72 s
[17]
  minimal effective dose: 10 mg/kg
[3]
  Entry latency: 16.6 s
[4]
  Entry latency: 88.6 s

## CCCC(=O)N1CCN(S(=O)(=O)c2ccccc2)CC1
[1]
  Change in entry latency: 70.4 s
[17]
  minimal effective dose: 1 mg/kg
[3]
  Entry latency: 15 s
[4]
  Entry latency: 85.4 s

## CC(=O)N1CCN(S(=O)(=O)c2ccccc2)CC1
[16]
  Entry latency: 86.5 s
[2]
  minimal effective dose: 0.01 mg/kg
[3]
  Entry latency: 17.5 s
[4]
  Entry latency: 104 s

## CCCC(=O)N1CCN(C(=O)c2ccc(F)cc2)CC1
[1]
  Change in entry latency: 92.2 s
[2]
  minimal effective dose: 10 mg/kg
[3]
  Entry latency: 19.8 s
[4]
  Entry latency: 112 s

## CCCC(=O)N1CCN(S(=O)(=O)c2ccc(F)cc2)CC1
[17]
  minimal effective dose: > 10 mg/kg

## CCC(=O)N1CCN(C(=O)c2ccc(OC)cc2)CC1
[1]
  Change in entry latency: 78.5 s
[2]
  minimal effective dose: 10 mg/kg
[3]
  Entry latency: 17.6 s
[4]
  Entry latency: 96.1 s

## CCC(=O)N1CCN(C(=O)c2ccc(C)cc2)CC1
[18]
  minimal effective dose: > 1 mg/kg

## CCC(=O)N1CCN(S(=O)(=O)c2ccc(F)cc2)CC1
[16]
  Entry latency: 74.7 s
[17]
  minimal effective dose: 0.01 mg/kg
[3]
  Entry latency: 15.9 s
[4]
  Entry latency: 90.6 s

## CCC(=O)N1CCN(Cc2ccccc2)CC1
[1]
  Change in entry latency: 81.1 s
[2]
  minimal effective dose: 10 mg/kg
[3]
  Entry latency: 12.8 s
[29]
  Entry latency: 93.9 s

## CCCN1CCN(S(=O)(=O)c2ccc(F)cc2)CC1
[1]
  Change in entry latency: 81.4 s
[2]
  minimal effective dose: 1 mg/kg
[3]
  Entry latency: 15.3 s
[4]
  Entry latency: 96.7 s

## CCCCC(=O)N1CCN(S(=O)(=O)c2ccc(F)cc2)CC1
[17]
  minimal effective dose: > 0.1 mg/kg

## CCC(=O)N1CCN(S(=O)(=O)c2ccc(OC)cc2)CC1
[18]
  minimal effective dose: > 1 mg/kg

## CC1C[C@@H]2CN(C(=O)c3ccccc3)CCN2C1=O (stereo in doubt; exo)
[2]
  MED: 1 mg/kg

## CC(=O)N1CCN(S(=O)(=O)c2ccc(F)cc2)CC1
[16]
  Entry latency: 69.2 s
[2]
  minimal effective dose: 0.01 mg/kg
[3]
  Entry latency: 19.8 s
[4]
  Entry latency: 89 s
